Assay results as given in ChEMBL document CHEMBL2203076, “Kandenols A-E, eudesmenes from an endophytic Streptomyces sp. of the mangrove tree Kandelia candel” (2012).
Values after ≈ are worked out from the molar mass of the structure shown.

How the values were obtained:
Format in all cases: functional
Enterococcus faecalis = test: Antimicrobial activity against vancomycin-resistant Enterococcus faecalis 1528 R10 by broth microdilution method
Procedure, shortened: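 MIC read-out by standard broth microdilution against E. faecalis 1528 R10, run in the same panel as Bacillus subtilis ATCC 6633 and Mycobacterium vaccae IMET 10670.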

Mycolicibacterium vaccae = test: Antimicrobial activity against Mycobacterium vaccae ATCC IMET 10670 by broth microdilution method
Bacillus subtilis = test: Antimicrobial activity against Bacillus subtilis ATCC 6633 by broth microdilution method

**Q.** How did the MIC (Enterococcus faecalis) turn out when CC1=CC(=O)C[C@]2(C)C[C@@H](O)[C@H](C(C)(C)O)C[C@@H]12 (relative stereo) [KANDENOL A] was run?
**A.** Its MIC is over 100 µg/mL.

**Q.** And the MIC (Mycolicibacterium vaccae)?
**A.** The MIC was 12.5 µg/mL (≈ 49.5 µM).

**Q.** And the MIC (Bacillus subtilis)?
**A.** Its MIC is 50 µg/mL (≈ 198 µM).

**Q.** With CC1=CC(=O)C[C@]2(C)C[C@@H](O)[C@H](C(C)(C)O)C[C@@]12OO [KANDENOL C] as the compound, how does the MIC (Enterococcus faecalis) read?
**A.** The MIC was over 100 µg/mL.

**Q.** And the MIC (Mycolicibacterium vaccae)?
**A.** Its MIC is 12.5 µg/mL (≈ 44 µM).

**Q.** What about the MIC (Bacillus subtilis) of the same compound?
**A.** Its MIC is over 100 µg/mL.

**Q.** For O=C(O)c1cn(C2CC2)c2cc(N3CCNCC3)c(F)cc2c1=O [CIPROFLOXACIN], which MIC (Enterococcus faecalis) is on record?
**A.** Its MIC is 0.78 µg/mL (≈ 2.35 µM).

**Q.** What about the MIC (Mycolicibacterium vaccae) of the same compound?
**A.** The MIC was 0.1 µg/mL (≈ 0.302 µM).

**Q.** And the MIC (Bacillus subtilis)?
**A.** The MIC was under 0.05 µg/mL.

**Q.** Which results are given for CC1=CC(=O)C[C@]2(C)C[C@@H](O)[C@@H]3C[C@@]12OC3(C)C [KANDENOL E]?
**A.** MIC (Enterococcus faecalis): > 100 µg/mL; MIC (Mycolicibacterium vaccae): 12.5 µg/mL (≈ 49.9 µM); MIC (Bacillus subtilis): 50 µg/mL (≈ 200 µM)

**Q.** CC1=CC(=O)C[C@]2(C)CC[C@H](C(C)(C)O)C[C@@]12OO [KANDENOL D] was tested. Which MIC (Enterococcus faecalis) did it give?
**A.** Its MIC is over 100 µg/mL.

**Q.** And the MIC (Mycolicibacterium vaccae)?
**A.** Its MIC is 25 µg/mL (≈ 93.2 µM).

**Q.** And the MIC (Bacillus subtilis)?
**A.** Its MIC is 50 µg/mL (≈ 186 µM).

**Q.** Which results are given for CC1=CC(=O)C[C@]2(C)C[C@@H](O)[C@H](C(C)(C)O)C[C@@]12O (relative stereo) [KANDENOL B]?
**A.** MIC (Enterococcus faecalis): > 100 µg/mL; MIC (Mycolicibacterium vaccae): 12.5 µg/mL (≈ 46.6 µM); MIC (Bacillus subtilis): 50 µg/mL (≈ 186 µM)
